Experimental data collected from several papers.
Target: Cyclin-dependent kinase 2 homolog (CRK2, Plasmodium falciparum, UniProt P61075)

Compound | assay | conditions | quantity | result
FC(F)(F)Oc1cccc(-c2cnc3ccc(-c4ccncc4)nn23)c1 | cell-free assay, competition with immobilised ligand | 5 µM | remaining binding | 87%
Cc1cnn2ncc(-c3ccnc(N(C)C)n3)c2c1 | binding | 1 µM | remaining binding | 82%
C=CC(=O)N1CCC(C(=O)NCC(=O)N2CCN(c3nc(-c4cnc(N)nc4C(F)F)nc(N4CCOCC4)n3)CC2)CC1 | binding, competition with immobilised ligand | 1 µM | remaining binding | 65%
CNC(=O)[C@@H]1CC[C@@H](n2c(-c3ccc4cnccc4c3)nc3ccc(C(=O)NCc4cccc(C(N)=O)c4)cc32)C1 | binding, competition with immobilised ligand | 1 µM | remaining binding | 99%
Cc1nn(C)cc1-c1nc2c(N3CCN(Cc4ccc(Cl)cc4)CC3)c(Cl)cnc2[nH]1 | binding, competition with immobilised ligand | 1 µM | remaining binding | 100%
Nc1ncc2c(n1)-c1c([nH]c3ccc(C#CC4CC4)cc13)CCCC2 | binding, competition with immobilised ligand | 1 µM | remaining binding | 100%
Nc1ncnc2occ(-c3ccc(NC(=O)Nc4cc(C(F)(F)F)ccc4F)cc3)c12 | cell-free assay, inhibitor | 20 µM | remaining signal | 60%
O=C(Nc1c[nH]nc1C(=O)NC1CCNCC1)c1cc(F)cc(F)c1 | binding, competition with immobilised ligand | 1 µM | remaining binding | 89%
COc1cnc(Nc2cccc(S(N)(=O)=O)c2)nc1N1CCN(c2ccccc2)C(=O)C1 | binding, competition with immobilised ligand | 1 µM | remaining binding | 100%
O=C(NCC1CCOCC1)c1n[nH]cc1NC(=O)c1c(F)cccc1F | binding, competition with immobilised ligand | 1 µM | remaining binding | 100%
N[C@@H]1CCN(c2nccc(-c3cnn4ncccc34)n2)C1 | binding | 1 µM | remaining binding | 84%
C[C@@H](c1ccc(-n2cnc3c(N)ncnc32)cc1)N1CCc2nn(C)c(Cc3ccccc3)c2C1=O | binding, competition with immobilised ligand | 0.1 µM | remaining binding | 83%
c1cncc(-c2cccc(Nc3nccc(NC4CCCCC4)n3)c2)c1 | binding, competition with immobilised ligand | 10 µM | remaining binding | 100%
Cc1ccc(C(=O)Nc2ccc(CN3CCN(C)CC3)c(C(F)(F)F)c2)cc1C#Cc1cnc2cccnn12 | enzyme activity, inhibitor | 23.5 nM | remaining activity | 94%
Cc1ccc(-c2cnc([C@@]3(O)CC[C@H](C(=O)O)C(C)(C)C3)s2)cc1Nc1cccc(C(F)(F)F)n1 | binding, competition with immobilised ligand | 1 µM | remaining binding | 33%
CCN1CCN(Cc2ccc(C(=O)Nc3ccc(C)c(Oc4ccc5c(c4)CC(=O)N5)c3)cc2C(F)(F)F)CC1 | binding, competition with immobilised ligand | 1 µM | remaining binding | 100%
CN(C)c1nccc(-c2cnc3ncccn23)n1 | cell-free assay | 1 µM | remaining signal | 72%
